From ChEMBL document CHEMBL1147111, “In vitro and in vivo activities of synthetic trioxolanes against major human schistosome species” (Antimicrob Agents Chemother, 2007)
The source made the active and inactive calls. The rule behind the calls is not given here.

Assays:
Schistosoma mansoni [1] = test: Antischistosomal activity against NMRI mouse juvenile Schistosoma mansoni infection model assessed as reduction of total worm burden at 200 mg/kg, po after 28 days; format: functional; set-up: scale not given: the % may be the effect or the level left
Procedure, shortened: (§1)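 Juvenile-infection model: mice carrying Liberian-strain S. mansoni got one oral dose at day 21 postinfection, as a suspension in 7% Tween 80/3% ethanol. There were 3–5 per group, plus untreated controls. Necropsy by exsanguination followed 28 days after treatment. Liver and mesenteric-vein worms were collected, sexed and counted. Total and female burden reductions were calculated versus controls, with Kruskal-Wallis testing.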

Schistosoma mansoni [2] = test: Antischistosomal activity against NMRI mouse juvenile Schistosoma mansoni infection model assessed as number of cured mouse at 200 mg/kg, po after 28 days; format: functional, organism-based; set-up: dose 200 mg/kg; procedure, shortened: as §1
Schistosoma mansoni [3] = test: Antischistosomal activity against NMRI mouse juvenile Schistosoma mansoni infection model assessed as reduction of female worm burden at 200 mg/kg, po after 28 days; format: functional; set-up: scale not given: the % may be the effect or the level left; procedure, shortened: as §1
Schistosoma japonicum [4] = test: Antischistosomal activity against Syrian golden hamster adult Schistosoma japonicum infection model assessed as reduction of total worm burden at 200 mg/kg, po; format: functional; set-up: scale not given: the % may be the effect or the level left
Procedure, shortened: (§2)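 Hamsters received 100 S. japonicum (Anhui strain) cercariae through shaved abdominal skin. At 35 days postinfection, they were given a single 200 mg/kg oral dose in Tween 80/ethanol suspension, with untreated controls. Animals were killed by bleeding, and worms were recovered by perfusion of hepatic and portomesenteric veins. Worms were sexed and counted, and reductions were computed against controls (Kruskal-Wallis).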

Schistosoma mansoni [5] = test: Antischistosomal activity against Syrian golden hamster adult Schistosoma mansoni infection model assessed as number of cured mouse at 100 mg/kg, po after 28 days; format: functional, organism-based; set-up: dose 100 mg/kg
Procedure, shortened: (§3)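 Hamsters infected with Liberian-strain S. mansoni were treated once orally at 21 days (juvenile lines) or 49 days (adult lines) postinfection. Doses were 50, 100 or 200 mg/kg, in 7% Tween 80/3% ethanol suspension. Groups had 3–4 animals, with untreated controls. After 28 days, animals were bled out. Worms from liver and mesenteric veins were sexed and counted, and cures and burden reductions versus controls were recorded (Kruskal-Wallis).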

Schistosoma japonicum [6] = test: Antischistosomal activity against New Zealand rabbit adult Schistosoma japonicum infection model assessed as reduction of female worm burden at 15 mg/kg, po; format: functional; set-up: scale not given: the % may be the effect or the level left
Procedure, shortened: (§4)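 Rabbits were infected percutaneously with 200 S. japonicum (Anhui strain) cercariae via shaved abdominal skin. A single 15 mg/kg oral dose in Tween 80/ethanol suspension was given 35 days postinfection, with untreated controls. After sacrifice by blood letting, worms were perfused from hepatic and portomesenteric veins, sexed and counted. Cures and burden reductions were determined versus controls (Kruskal-Wallis).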

Schistosoma mansoni [7] = test: Antischistosomal activity against Syrian golden hamster adult Schistosoma mansoni infection model assessed as number of cured mouse at 200 mg/kg, po after 28 days; format: functional, organism-based; set-up: dose 200 mg/kg; procedure, shortened: as §3
Schistosoma japonicum [8] = test: Antischistosomal activity against New Zealand rabbit adult Schistosoma japonicum infection model assessed as reduction of total worm burden at 15 mg/kg, po; format: functional; set-up: scale not given: the % may be the effect or the level left; procedure, shortened: as §4
Schistosoma mansoni [9] = test: Antischistosomal activity against NMRI mouse adult Schistosoma mansoni infection model assessed as number of cured mouse at 400 mg/kg, po after 28 days; format: functional, organism-based; set-up: dose 400 mg/kg
Procedure, shortened: (§5)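 Mice with a Liberian-strain S. mansoni infection were dosed at 49 days postinfection with a single oral dose of compound suspended in 7% Tween 80/3% ethanol. Groups held 3–5 animals, with untreated controls. At 28 days posttreatment, animals were killed by bleeding. Worms in liver and mesenteric veins were removed, sexed and counted. Reductions were calculated against controls and tested by Kruskal-Wallis.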

Schistosoma mansoni [10] = test: Antischistosomal activity against Syrian golden hamster juvenile Schistosoma mansoni infection model assessed as number of cured mouse at 100 mg/kg, po after 28 days; format: functional, organism-based; set-up: dose 100 mg/kg; procedure, shortened: as §3
Schistosoma mansoni [11] = test: Antischistosomal activity against Syrian golden hamster juvenile Schistosoma mansoni infection model assessed as reduction of total worm burden at 100 mg/kg, po after 28 days; format: functional; set-up: scale not given: the % may be the effect or the level left; procedure, shortened: as §3
Schistosoma mansoni [12] = test: Antischistosomal activity against Schistosoma mansoni assessed as worm death at 20 ug/ml after 24 hrs; format: functional, organism-based
Procedure, shortened: (§6)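 Adult S. mansoni (Liberian strain, 49-day-old) were held two males and two females per well, in duplicate, in Hanks' balanced salt solution with 20% calf serum, 300 IU/ml penicillin and 300 μg/ml streptomycin. Drug was given at 20 μg/ml final from a 1 mg/ml stock in 60% DMSO; solvent control was 1.2% DMSO. Incubation was at 37°C in 5% CO2. Worms were scored under a dissecting microscope at 24, 48 and 72 h for death, motor activity and tegument.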

Schistosoma mansoni [13] = test: Reduction of motor activity of Schistosoma mansoni at 20 ug/ml after 48 hrs; format: functional, organism-based; procedure, shortened: as §6
Schistosoma japonicum [14] = test: Antischistosomal activity against Syrian golden hamster adult Schistosoma japonicum infection model assessed as reduction of female worm burden at 200 mg/kg, po; format: functional; set-up: scale not given: the % may be the effect or the level left; procedure, shortened: as §2
Schistosoma mansoni [15] = test: Antischistosomal activity against Syrian golden hamster juvenile Schistosoma mansoni infection model assessed as reduction of female worm burden at 200 mg/kg, po after 28 days; format: functional; set-up: scale not given: the % may be the effect or the level left; procedure, shortened: as §3
Schistosoma mansoni [16] = test: Antischistosomal activity against Schistosoma mansoni assessed as worm death at 20 ug/ml after 48 hrs; format: functional, organism-based; procedure, shortened: as §6
Schistosoma mansoni [17] = test: Antischistosomal activity against Syrian golden hamster juvenile Schistosoma mansoni infection model assessed as reduction of female worm burden at 50 mg/kg, po after 28 days; format: functional; set-up: scale not given: the % may be the effect or the level left; procedure, shortened: as §3
Schistosoma mansoni [18] = test: Antischistosomal activity against Syrian golden hamster juvenile Schistosoma mansoni infection model assessed as reduction of female worm burden at 100 mg/kg, po after 28 days; format: functional; set-up: scale not given: the % may be the effect or the level left; procedure, shortened: as §3
Schistosoma mansoni [19] = test: Antischistosomal activity against Schistosoma mansoni assessed as worm death at 20 ug/ml after 72 hrs; format: functional, organism-based; procedure, shortened: as §6
Schistosoma mansoni [20] = test: Antischistosomal activity against Syrian golden hamster adult Schistosoma mansoni infection model assessed as reduction of total worm burden at 50 mg/kg, po after 28 days; format: functional; set-up: scale not given: the % may be the effect or the level left; procedure, shortened: as §3
Schistosoma mansoni [21] = test: Tegumental alteration in Schistosoma mansoni at 20 ug/ml after 72 hrs; format: functional, organism-based; procedure, shortened: as §6
Schistosoma mansoni [22] = test: Antischistosomal activity against Syrian golden hamster adult Schistosoma mansoni infection model assessed as reduction of total worm burden at 100 mg/kg, po after 28 days; format: functional; set-up: scale not given: the % may be the effect or the level left; procedure, shortened: as §3
Schistosoma mansoni [23] = test: Antischistosomal activity against Syrian golden hamster adult Schistosoma mansoni infection model assessed as reduction of total worm burden at 200 mg/kg, po after 28 days; format: functional; set-up: scale not given: the % may be the effect or the level left; procedure, shortened: as §3
Schistosoma mansoni [24] = test: Antischistosomal activity against Syrian golden hamster adult Schistosoma mansoni infection model assessed as reduction of female worm burden at 200 mg/kg, po after 28 days; format: functional; set-up: scale not given: the % may be the effect or the level left; procedure, shortened: as §3
Schistosoma mansoni [25] = test: Tegumental alteration in Schistosoma mansoni at 20 ug/ml after 48 hrs; format: functional, organism-based; procedure, shortened: as §6
Schistosoma mansoni [26] = test: Antischistosomal activity against Syrian golden hamster juvenile Schistosoma mansoni infection model assessed as number of cured mouse at 200 mg/kg, po after 28 days; format: functional, organism-based; set-up: dose 200 mg/kg; procedure, shortened: as §3
Schistosoma mansoni [27] = test: Tegumental alteration in Schistosoma mansoni at 20 ug/ml after 24 hrs; format: functional, organism-based; procedure, shortened: as §6
Schistosoma mansoni [28] = test: Reduction of motor activity of Schistosoma mansoni at 20 ug/ml after 72 hrs; format: functional, organism-based; procedure, shortened: as §6
Schistosoma japonicum [29] = test: Antischistosomal activity against New Zealand rabbit adult Schistosoma japonicum infection model assessed as number of […] mg/kg, po; format: functional, organism-based; set-up: dose 15 mg/kg; procedure, shortened: as §4
Schistosoma mansoni [30] = test: Antischistosomal activity against Syrian golden hamster juvenile Schistosoma mansoni infection model assessed as number of cured mouse at 50 mg/kg, po after 28 days; format: functional, organism-based; set-up: dose 50 mg/kg; procedure, shortened: as §3
Schistosoma mansoni [31] = test: Antischistosomal activity against Syrian golden hamster juvenile Schistosoma mansoni infection model assessed as reduction of total worm burden at 50 mg/kg, po after 28 days; format: functional; set-up: scale not given: the % may be the effect or the level left; procedure, shortened: as §3
Schistosoma mansoni [32] = test: Reduction of motor activity of Schistosoma mansoni at 20 ug/ml after 24 hrs; format: functional, organism-based; procedure, shortened: as §6
Schistosoma mansoni [33] = test: Antischistosomal activity against Syrian golden hamster adult Schistosoma mansoni infection model assessed as reduction of female worm burden at 50 mg/kg, po after 28 days; format: functional; set-up: scale not given: the % may be the effect or the level left; procedure, shortened: as §3
Schistosoma mansoni [34] = test: Antischistosomal activity against NMRI mouse adult Schistosoma mansoni infection model assessed as reduction of total worm burden at 400 mg/kg, po after 28 days; format: functional; set-up: scale not given: the % may be the effect or the level left; procedure, shortened: as §5
Schistosoma mansoni [35] = test: Antischistosomal activity against Syrian golden hamster adult Schistosoma mansoni infection model assessed as reduction of female worm burden at 100 mg/kg, po after 28 days; format: functional; set-up: scale not given: the % may be the effect or the level left; procedure, shortened: as §3
Schistosoma mansoni [36] = test: Antischistosomal activity against NMRI mouse adult Schistosoma mansoni infection model assessed as reduction of female worm burden at 400 mg/kg, po after 28 days; format: functional; set-up: scale not given: the % may be the effect or the level left; procedure, shortened: as §5
Schistosoma mansoni [37] = test: Antischistosomal activity against Syrian golden hamster adult Schistosoma mansoni infection model assessed as number of cured mouse at 50 mg/kg, po after 28 days; format: functional, organism-based; set-up: dose 50 mg/kg; procedure, shortened: as §3
Schistosoma mansoni [38] = test: Antischistosomal activity against Syrian golden hamster juvenile Schistosoma mansoni infection model assessed as reduction of total worm burden at 200 mg/kg, po after 28 days; format: functional; set-up: scale not given: the % may be the effect or the level left; procedure, shortened: as §3

Q: For `C1CCC2(CC1)COC1(O2)C2CC3CC(C2)CC1C3` (stereo not given), which Activity (Schistosoma mansoni [1]) is on record?
A: 0%

Q: And the Activity (Schistosoma mansoni [2])?
A: inactive

Q: What about the Activity (Schistosoma mansoni [3]) of the same compound?
A: 0%

Q: What does the source list for `O=C(O)C[C@H]1CC[C@]2(CC1)OO[C@]1(O2)C2CC3CC(C2)CC1C3`?
A: Activity (Schistosoma japonicum [4]): 94.2%; Activity (Schistosoma mansoni [5]): inactive; Activity (Schistosoma japonicum [6]): 42.3%; Activity (Schistosoma mansoni [7]): inactive; Activity (Schistosoma japonicum [8]): 40.7%; Activity (Schistosoma mansoni [9]): inactive; Activity (Schistosoma mansoni [10]): inactive; Activity (Schistosoma mansoni [11]): 83%; Activity (Schistosoma mansoni [12]): inactive; Activity (Schistosoma mansoni [13]): inactive; Activity (Schistosoma japonicum [14]): 100%; Activity (Schistosoma mansoni [15]): 75.1%; Activity (Schistosoma mansoni [16]): inactive; Activity (Schistosoma mansoni [17]): 67%; Activity (Schistosoma mansoni [18]): 78.3%; Activity (Schistosoma mansoni [19]): inactive; Activity (Schistosoma mansoni [20]): 46.1%; Activity (Schistosoma mansoni [21]): inactive; Activity (Schistosoma mansoni [1]): 82%; Activity (Schistosoma mansoni [2]): inactive; Activity (Schistosoma mansoni [22]): 69.2%; Activity (Schistosoma mansoni [23]): 85%; Activity (Schistosoma mansoni [24]): 93.2%; Activity (Schistosoma mansoni [25]): inactive; Activity (Schistosoma mansoni [26]): inactive; Activity (Schistosoma mansoni [27]): inactive; Activity (Schistosoma mansoni [28]): inactive; Activity (Schistosoma japonicum [29]): inactive; Activity (Schistosoma mansoni [30]): inactive; Activity (Schistosoma mansoni [31]): 73.4%; Activity (Schistosoma mansoni [32]): inactive; Activity (Schistosoma mansoni [33]): 38.9%; Activity (Schistosoma mansoni [3]): 87.3%; Activity (Schistosoma mansoni [34]): 0%; Activity (Schistosoma mansoni [35]): 79.6%; Activity (Schistosoma mansoni [36]): 0%; Activity (Schistosoma mansoni [37]): inactive; Activity (Schistosoma mansoni [38]): 80.2%

Q: What does the source list for `C1CCC2(CC1)OOC1(O2)C2CC3CC(C2)CC1C3` (stereo not given)?
A: Activity (Schistosoma mansoni [9]): inactive; Activity (Schistosoma mansoni [1]): 82%; Activity (Schistosoma mansoni [2]): inactive; Activity (Schistosoma mansoni [3]): 79.2%; Activity (Schistosoma mansoni [34]): 29.1%; Activity (Schistosoma mansoni [36]): 29.3%

Q: Which results are given for `C1CCC2(CC1)OOC1(CCCCC1)O2`?
A: Activity (Schistosoma mansoni [1]): 22.9%; Activity (Schistosoma mansoni [2]): inactive; Activity (Schistosoma mansoni [3]): 26.4%
